V-ATPase pH = yeast V-ATPase proton transport regulation by pHLuorin | S. cerevisiae, pHLuorin cytosolic pH fluorescence | response, % at 10 µM | AID 504577 | hit rate 0.37% among 350,000; in the data active = response mostly above about 7.3%, no sharp cut-off; inactive = mostly below about 5.4%; also: actives read high
proKLK7 act = activates the human kallikrein-7 zymogen | activation, % at 7 µM | P49862 | hit rate 0.9% among 370,000 | purified proKLK7, EDANS-DABCYL substrate fluorescence; 100% is mature enzyme control, 0% vehicle;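 active = activation above the mean of all tested compounds plus 3 SD, computed per campaign excluding outliers beyond control limits, cut at about 13% in these data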
Target sequence (P49862 whole entry, looked up): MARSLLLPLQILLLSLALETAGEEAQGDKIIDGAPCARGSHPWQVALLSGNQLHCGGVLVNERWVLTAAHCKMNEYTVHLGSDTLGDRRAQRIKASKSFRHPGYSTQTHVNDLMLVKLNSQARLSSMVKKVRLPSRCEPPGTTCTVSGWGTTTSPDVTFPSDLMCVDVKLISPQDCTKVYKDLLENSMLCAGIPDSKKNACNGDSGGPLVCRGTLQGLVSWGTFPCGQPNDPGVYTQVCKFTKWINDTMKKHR
T cell modulator = T cell immune modulators affecting CD8 T cell-vesicle binding; hit rate 0.068% among 330,000; AID 2052; response (vesicle binding), % at 7 µM; 2C CD8+ T cell-vesicle binding, flow cytometry; active compounds read low;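 active = response, share of CD8 T cells binding vesicles, and their 90th percentile fluorescence all below set limits, cut at about 80% in these data, passing the limit was not always enough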;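 also: values below 100% mean blocked vesicle binding to the CD8+ T cells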
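Also added: QL9-peptide-loaded Drosophila micro-vesicles bearing Ld, ICAM-1 and B7-1; Test system: purified 2C TCR transgenic mouse naive CD8+ T cells; Measured by: cytometric PE anti-B7-1 and Alexa647 anti-CD8 signals after 1% paraformaldehyde fixation; Timing: binding step 1.5 h, 37 °C, antibody labelling 20 min, ice.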
beta cell repl = induces beta-cell replication in MIN6 cells. MIN6 cells proliferation, ATPlite luminescence, 48 h; cells starved in 0.2% serum; 100% = growth in 10% serum. proliferation, % at 10 µM. hit rate 0.29% among 330,000. AID 2380;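 active = compounds whose signal lies at least 3.5 SD above the mean of all wells on their plate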;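 also: 0% = DMSO-treated cells in low-serum medium and 100% = 10% serum control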
Rce1 inh = inhibitors of yeast Ras-converting enzyme; Q03530; yeast membranes, quenched prenylated peptide cleavage fluorescence; calls only; hit rate 0.27% among 290,000;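 active = fall in fluorescence gain of 50% or more versus controls, with final raw signal at or below 3038400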;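 also: plate controls were neutral control wells for no effect and wells lacking membranes for full effect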
Target sequence (Q03530 whole entry, looked up): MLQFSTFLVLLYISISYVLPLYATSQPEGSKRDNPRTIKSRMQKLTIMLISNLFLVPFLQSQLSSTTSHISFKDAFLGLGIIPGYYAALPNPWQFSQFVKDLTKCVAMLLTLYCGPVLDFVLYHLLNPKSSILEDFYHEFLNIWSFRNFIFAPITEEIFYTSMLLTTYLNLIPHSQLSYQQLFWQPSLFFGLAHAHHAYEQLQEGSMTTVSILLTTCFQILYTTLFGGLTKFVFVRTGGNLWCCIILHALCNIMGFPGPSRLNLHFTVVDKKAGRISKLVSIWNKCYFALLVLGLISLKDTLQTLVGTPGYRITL
CR mimetic SO = lowers age-related superoxide in aged yeast cells. S. cerevisiae aged cells, superoxide DHE fluorescence; active compounds read low. superoxide response (% of plate mean), % at 10 µM. hit rate 0.18% among 330,000. AID 2690;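 active = superoxide response under a set limit, about three screen SD below normal, cut at about 65% in these data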;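 also: yeast aged for seven days with compound at 30 °C before DHE staining; 100% = average MFI of all compound-treated wells on the plate with controls excluded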
Superoxide pick = yeast aging superoxide inhibition, cherry pick confirmation; shares compounds with CR mimetic SO; S. cerevisiae aging, superoxide DHE fluorescence; active compounds read low; hit rate 1% among 850; superoxide response (% of plate), % at 10 µM;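 active = superoxide signal below 65% of the plate average of sample wells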;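 also: cells aged with compound for 7 days at 30 degrees C before staining; 100% equals mean DHE fluorescence of all compound wells on the plate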
DHE fluor count = DHE fluorescence interference, counter-screen artifact; shares compounds with CR mimetic SO; S. cerevisiae BY4741, flow cytometry; active compounds read low; fluorescence response, % at 10 µM; 850 tested, under 10 active; AID 435000;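 active = fluorescence response below 15%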;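 also: percent of the mean fluorescence averaged over all compound wells on the plate; lower means stronger quenching of DHE signal or ROS scavenging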
* marks the source's active call; other numbers are inactive results; i = inactive; . = no result given. Hits are enriched below; roughly 1.9% of the tested compounds scored in any of these assays.

SMILES	V-ATPase pH	proKLK7 act	T cell modulator	beta cell repl	Rce1 inh	CR mimetic SO	Superoxide pick	DHE fluor count
OC(CN1CCCCC1)Cn1c2ccc(Cl)cc2c2cc(Cl)ccc21 (configuration not stated)	-0.6	-0.1	40.8	-7.0	i	45.1*	95.5	93.1
CC1CCCN(S(=O)(=O)c2ccc(C(=O)Nc3nnc(-c4ccccn4)o3)cc2)C1 (configuration not stated)	0.9	-0.2	140.4	-1.1	i	74.0	.	.
O=C(CN1CCN(c2ccc([N+](=O)[O-])cc2)CC1)Nc1ccccn1	2.7	0.6	285.3	0.1	i	60.2*	107.3	114.9
Cc1ccc(NC(=O)CN2CCN(c3ccccn3)CC2)c(Cl)c1	4.8	-0.3	213.9	-0.5	i	81.6	113.7	130.3
CCN(CC)c1ccc(/C=N/N(c2ccccc2)c2ccccc2)c(O)c1	-0.7	-0.4	225.1	-2.7	i	116.1	.	.
Cc1cc(C)cc(C(=O)Nc2ccc3[nH]c(=O)[nH]c3c2)c1	-2.2	0.0	301.3	-1.0	i	100.1	.	.
Cc1ccccc1-c1nc(CS(=O)(=O)CC(=O)NCCCN2CC(C)CC(C)C2)c(C)o1 (configuration not stated)	-1.4	-0.3	211.6	-2.7	i	65.2*	93.9	90.3
COC(=O)c1ccc(Nc2nnc(-c3ccc(C)c(S(=O)(=O)NCC4CCCO4)c3)c3ccccc23)cc1 (configuration not stated)	-1.0	-0.9	169.8	0.0	i	95.2	87.2	92.1
C=CCn1c(SCC(=O)Nc2cc(NC(C)=O)ccc2OC)nnc1-c1cccnc1	2.5	0.1	718.8	1.3	i	105.0	93.9	94.1
CCOC(=O)c1ccc(Cl)c(S(=O)(=O)N2CCCC2)c1	2.4	0.5	280.7	-1.9	i	101.6	.	.
COc1nc(NC(=O)c2ccc(F)cc2)nc(OC)c1-c1ccccc1	0.3	-0.1	781.6	-1.1	i	92.0	.	.
COC(=O)[C@H](Cc1ccccc1)NC(=O)[C@@H](N)CC(=O)OCc1ccccc1	-3.8	0.7	76.3	-4.0	.	64.8*	93.7	100.8
COc1ccccc1NC(=O)CN1CCN(c2ccccn2)CC1	2.2	-0.2	196.0	-2.6	i	136.3	99.3	117.4
OCCNCC(O)Cn1c2ccccc2c2ccccc21 (configuration not stated)	-0.5	-0.5	358.9	-2.8	i	116.7	91.4	89.5
NC(=O)C1CCN(CC(=O)Nc2cc(S(=O)(=O)N3CCOCC3)ccc2N2CCCC2)CC1	2.8	0.5	176.7	-2.8	.	99.0	.	.
CCCCN(CC)CCCNC(=O)CN1C(=O)CSc2ccc(S(=O)(=O)N3CCOCC3)cc21	0.7	0.0	694.7	-1.5	i	93.1	.	.
CCN(CC)S(=O)(=O)c1ccc(N2CCN(C)CC2)c(NC(=O)CN2C(=O)NC3(CCCCC3)C2=O)c1	-0.3	0.0	.	.	.	.	.	.
Cc1ccc(-c2nnc(Nc3ccc(O)cc3)c3ccccc23)cc1S(=O)(=O)NCCO	0.6	0.8	134.7	-0.5	i	106.4	124.4	115.9
CN(Cc1ccccc1)C(=O)CCC1CCN(S(C)(=O)=O)CC1	-0.1	0.1	185.8	-3.8	i	64.9*	127.1	109.7
C#CCSc1nnc(-c2ccc(O)cc2)o1	-0.7	-0.6	176.8	-2.1	.	86.4	99.1	101.8
O=C(Nc1ccnn1C1CCN(C(=O)c2cc(Cl)ccc2F)CC1)C1CCOC1 (configuration not stated)	-4.2	-0.2	316.9	-5.5	i	80.6	.	.
Cc1ccc(C)c(S(=O)(=O)Nc2ccc(O)cc2)c1	-1.3	0.2	393.5	-0.4	i	91.9	107.5	111.0
C[C@@H]1CN([C@H](C)CO)C(=O)CCCn2cc(nn2)CO[C@H]1CN(C)S(=O)(=O)c1cn(C)cn1	.	0.2	.	.	.	.	.	.
OC(CN1CCOCC1)Cn1c2ccccc2c2ccccc21 (configuration not stated)	4.9	-0.1	24.1	-1.8	i	43.8*	97.0	105.3
C=CCn1c(SCC(=O)Nc2cc(NC(C)=O)ccc2OC)nnc1-c1ccccn1	3.4	-0.2	660.0	-3.3	i	112.1	.	.
SMILES	V-ATPase pH	proKLK7 act	T cell modulator	beta cell repl	Rce1 inh	CR mimetic SO	Superoxide pick	DHE fluor count
CCCCCN(C(=O)CCC(=O)OCc1ccccc1Cl)c1c(N)n(CCCC)c(=O)[nH]c1=O	2.4	0.9	543.1	-4.4	i	59.9*	104.9	97.4
Cc1ccc(C)c(NS(=O)(=O)c2ccccc2C)c1	4.8	-0.2	267.3	0.5	i	103.2	91.4	93.4
COC(=O)c1ccc(COC(=O)C2CCN(S(=O)(=O)c3ccc(C)c(C)c3)CC2)o1	-2.6	0.4	355.8	-0.7	i	103.8	.	.
COc1ccc(NC(=O)CCn2c(=S)[nH]c3ccccc3c2=O)cc1	-3.1	-0.4	157.3	-1.4	i	65.3*	114.5	112.5
CCN(CC)CC(O)Cn1c2ccccc2c2ccccc21 (configuration not stated)	2.4	0.1	368.9	-0.9	i	86.5	112.4	90.0
CCc1ccc(C(=O)Nc2ccc3c(c2)n(C)c(=O)n3C)cc1	0.7	-0.2	219.4	-3.1	i	96.9	.	.
CC1CCCN(S(=O)(=O)c2ccc(C(=O)Nc3nnc(C4CC4)o3)cc2)C1 (configuration not stated)	0.7	0.1	394.7	-6.8	i	64.7*	93.1	100.1
CCCc1nc2ccc(Br)cn2c1Cc1ccccc1OC	.	-0.4	.	.	.	.	.	.
Cc1ccc(Nc2cc(=O)oc3ccccc23)c(C)c1	-3.4	6.6	358.3	-1.0	i	115.4	.	.
CCOC(=O)c1ccccc1N/C=C/C(=O)c1cccs1	6.1	-1.7	197.7	-0.9	i	63.4*	110.0	90.5
O=C(CN1CCN(c2ccccn2)CC1)Nc1cccc(F)c1	-1.2	-0.2	967.4	-3.7	i	100.6	110.2	92.4
O=C1CN(C(=O)COc2ccc(Br)cc2F)c2ccccc2N1	-0.1	-0.1	379.5	0.0	i	95.6	.	.
COCCNS(=O)(=O)c1ccc2c(c1)Cc1cc(S(=O)(=O)NCCOC)ccc1-2	-6.5	0.1	308.1	-1.6	i	98.2	.	.
N#CCOc1ccc2oc(-c3ccco3)cc(=O)c2c1	.	.	450.5	-2.1	.	92.8	.	.
O=c1c2cc(N3CCOCC3)ccc2[nH]c(=S)n1CCCN1CCN(c2ccccc2F)CC1	.	.	365.0	-6.0	.	95.6	.	.
CC(C)(C)NC(=O)C[C@H]1C[C@H](C(=O)N2CCOCC2)[C@@]2(CCC3CCCC3)c3[nH]c4cc(-c5ccco5)ccc4c3CCN2C1=O	3.1	.	.	.	.	96.4	.	.
O=C(/C=C/Nc1ccccc1F)c1cccs1	8.9	-0.1	258.5	0.0	i	105.2	.	.
CCc1nc2c(OCc3c(C)noc3C)cccn2c1N(C=O)Cc1ccccc1	.	0.5	.	.	.	.	.	.
CCOc1ccc(OCC(=O)c2c(O)c3ccccc3oc2=O)cc1	-1.8	-0.3	211.8	-3.7	.	91.9	.	.
